Among the data in ChEMBL document CHEMBL5230171, “Expanding the structure-activity relationships of alkynyl diphenylurea scaffold as promising antibacterial agents” (RSC Med Chem, 2023) are MIC and Activity values, retold here.

Values after ≈ are worked out from the molar mass of the structure shown. Active and inactive are the calls of the source. The calls are words filed in the database; no cut-off is given here.

In one data set the test system is Streptococcus pyogenes. Briefly: Antibacterial activity against Streptococcus pyogenes MGAS 1882 assessed as inhibition of bacterial growth incubated for 18 to 20 hrs by CLSI protocol based broth microdilution method. The format is functional. The settings on record: time 18-20 hrs. In a few lines: (§1)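 Streptococci were diluted from a 0.5 McFarland suspension in cation-adjusted Mueller Hinton broth with 5% lysed horse blood. They were incubated with serial dilutions of test agent in broth microdilution, and the MIC was recorded.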

In data set [1] the test system is Staphylococcus aureus. In words: Antibacterial activity against methicillin resistant Staphylococcus aureus NRS384 USA300 assessed as inhibition of bacterial growth incubated for 18 to 20 hrs by CLSI protocol based broth microdilution method. The format is functional. The following applies: time 18-20 hrs, read-out: MIC. In a few lines:
(§2)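 Broth microdilution against staphylococcal clinical isolates. Each strain was prepared as a 0.5 McFarland suspension and diluted in cation-adjusted Mueller Hinton broth to ~5 × 10^5 CFU mL−1. Serial dilutions of test agents in DMSO stock were incubated with the bacteria, and the MIC was recorded.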
(Broth dilution looks for growth in wells or tubes with falling amounts of substance.)

Data set [2] concerns Staphylococcus aureus. Briefly: Antibacterial activity against methicillin resistant Staphylococcus aureus 119 assessed as inhibition of bacterial growth at 0.5 ug/ml incubated for 18 to 20 hrs by CLSI protocol based broth microdilution method. Format: functional, organism-based. The settings on record: dose 0.5 µg/ml, time 18-20 hrs.
Data set [3] concerns Staphylococcus aureus. Briefly: Antibacterial activity against methicillin resistant Staphylococcus aureus 119 assessed as inhibition of bacterial growth incubated for 18 to 20 hrs by CLSI protocol based broth microdilution method. The format is functional. The following applies: time 18-20 hrs. The method, boiled down:
as §2

The test system of data set [4] is Staphylococcus aureus. Briefly: Antibacterial activity against vancomycin resistant Staphylococcus aureus 10 assessed as inhibition of bacterial growth at 0.5 ug/ml incubated for 18 to 20 hrs by CLSI protocol based broth microdilution method. Format: functional, organism-based. The settings on record: dose 0.5 µg/ml, time 18-20 hrs.
The test system of data set [5] is Staphylococcus aureus. Briefly: Antibacterial activity against vancomycin resistant Staphylococcus aureus 12 assessed as inhibition of bacterial growth incubated for 18 to 20 hrs by CLSI protocol based broth microdilution method. The format is functional. The settings on record: time 18-20 hrs. The method, boiled down: as §2
Data set [6] deals with Staphylococcus aureus. Briefly: Antibacterial activity against methicillin resistant Staphylococcus aureus 384 assessed as inhibition of bacterial growth incubated for 18 to 20 hrs by CLSI protocol based broth microdilution method. Format: functional. The settings on record: time 18-20 hrs. In a few lines: as §2
The subject of data set [7] is Staphylococcus aureus. In words: Antibacterial activity against methicillin sensitive Staphylococcus aureus 107 assessed as inhibition of bacterial growth incubated for 18 to 20 hrs by CLSI protocol based broth microdilution method. Format: functional. The settings on record: time 18-20 hrs. The method, boiled down:
as §2

Data set [8] has as its system Staphylococcus epidermidis. Briefly: Antibacterial activity against Staphylococcus epidermidis 101 assessed as inhibition of bacterial growth incubated for 18 to 20 hrs by CLSI protocol based broth microdilution method. The settings on record: time 18-20 hrs. The format is functional. The method, boiled down:
(§3)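 Staphylococcal and E. coli strains were diluted from a 0.5 McFarland suspension in cation-adjusted Mueller Hinton broth to ~5 × 10^5 CFU mL−1. They were incubated with serial dilutions of test agent in broth microdilution, and the MIC was recorded.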

In data set [9] the test system is Staphylococcus aureus. In words: Antibacterial activity against methicillin sensitive Staphylococcus aureus 107 assessed as inhibition of bacterial growth at 0.5 ug/ml incubated for 18 to 20 hrs by CLSI protocol based broth microdilution method. Format: functional, organism-based. The following applies: dose 0.5 µg/ml, time 18-20 hrs. In a few lines:
as §3

Data set [10] relates to Staphylococcus aureus. In words: Antibacterial activity against methicillin resistant Staphylococcus aureus 386 assessed as inhibition of bacterial growth incubated for 18 to 20 hrs by CLSI protocol based broth microdilution method. The format is functional. The settings on record: time 18-20 hrs. The method, boiled down:
as §2

For data set [11], the system named is Staphylococcus aureus. Briefly: Antibacterial activity against methicillin resistant Staphylococcus aureus 385 assessed as inhibition of bacterial growth incubated for 18 to 20 hrs by CLSI protocol based broth microdilution method. Format: functional. The settings on record: time 18-20 hrs. The method, boiled down:
as §2

Data set [12] deals with Staphylococcus aureus. In words: Antibacterial activity against methicillin resistant Staphylococcus aureus 385 assessed as inhibition of bacterial growth at 0.5 ug/ml incubated for 18 to 20 hrs by CLSI protocol based broth microdilution method. The format is functional, organism-based. The following applies: dose 0.5 µg/ml, time 18-20 hrs.
The subject of data set [13] is Streptococcus pneumoniae. In words: Antibacterial activity against Streptococcus pneumoniae 51916 assessed as inhibition of bacterial growth incubated for 18 to 20 hrs by CLSI protocol based broth microdilution method. Format: functional. The following applies: time 18-20 hrs. The method, boiled down: as §1
The subject of data set [14] is Staphylococcus aureus. In words: Antibacterial activity against methicillin resistant Staphylococcus aureus 384 assessed as inhibition of bacterial growth at 0.5 ug/ml incubated for 18 to 20 hrs by CLSI protocol based broth microdilution method. Format: functional, organism-based. The following applies: dose 0.5 µg/ml, time 18-20 hrs.
Data set [15] relates to Streptococcus pneumoniae. In words: Antibacterial activity against Streptococcus pneumoniae 700677 assessed as inhibition of bacterial growth incubated for 18 to 20 hrs by CLSI protocol based broth microdilution method. The format is functional. The following applies: time 18-20 hrs. The method, boiled down:
as §1

Data set [16] in a line: Hemolytic activity in rabbit erythrocytes at 32 to 64 ug/ml incubated for 30 mins by absorbance based assay. Format: toxicity, cell-based, Oryctolagus cuniculus. The following applies: erythrocyte, 0.5 h, dose 32-64 µg/ml. In a few lines:
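Rabbit erythrocytes were washed three times in PBS pH 7.4 and adjusted to A540 0.8. They were mixed 1:1 with compound (final 16, 32, 64 μg mL−1) for 30 min at 37 °C. After centrifugation at 13 000 × g for 5 min, supernatant A540 was read as % of 1% Triton X-100 complete hemolysis. PBS served as negative control. Each concentration was run twice.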

For data set [17], the system named is Staphylococcus aureus. Briefly: Antibacterial activity against methicillin resistant Staphylococcus aureus NRS384 USA300 infected in Balb/c mouse model of skin infection assessed as reduction in inflammation administered topically twice daily for three consecutive days from day 4 to 6 and measured 24 hrs post last dose. Format: functional, organism-based. The following applies: route top, time 4.0 day. The method, boiled down: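 Mice were anesthetized with 2,2,2-tribromoethanol and injected subcutaneously with 100 μL containing 2 × 10^9 CFU MRSA USA300 in 0.5% HPMC in saline. Topical treatment used a petroleum jelly vehicle, with a fusidic acid positive control. Lesions were photographed 24 h after the last dose. A ~1.5 cm2 skin patch (homogenized in 1 mL saline) and the spleen (in 0.5 mL) were serially diluted and plated on MSA at 37 °C overnight for CFU.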

As to `C/C(=N\NC(=N)N)c1ccc(NC(=O)Nc2ccc(C#Cc3ccccc3)cc2)cc1`, the MIC in the data set on Streptococcus pyogenes, in the data set with Staphylococcus aureus [1], in the data set with Staphylococcus aureus [3], in the data set on Staphylococcus aureus [5], in the data set with Staphylococcus aureus [6] and in the data set on Staphylococcus aureus [7] was 0.5 µg/mL (≈ 1.22 µM) each time. Also, the MIC (in data set [8]; in the data set with Staphylococcus aureus [10]; in the data set with Staphylococcus aureus [11]; in the data set on Streptococcus pneumoniae [13]; in the data set with Streptococcus pneumoniae [15]) was 0.5 µg/mL (≈ 1.22 µM) throughout. In addition, the result in the data set on Staphylococcus aureus [2], in the data set on Staphylococcus aureus [4], in the data set with Staphylococcus aureus [9], in the data set on Staphylococcus aureus [12], in the data set with Staphylococcus aureus [14] and in the data set with Staphylococcus aureus [17] was Active. Also, the Activity result in data set [16] is “Toxic”.
